Autophagy mod – autophagy modulators in MEF cells, primary screen, imaging, high-content, MEF GFP-LC3; MEF GFP-LC3 puncta imaging; test concentration mostly 10 µM; calls only at 10 µM (by protocol); 190,000 compounds, 0.98% hits; AID 463193, 2010;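 active means percentage of spot-positive cells more than 3 SD above its plate mean, without a fluorescence outlier flag or 80% toxicity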;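 further: spot-positive cell cutoff set from DMSO-treated cells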
L929 necroptosis – inhibitors of zVAD-triggered necroptosis, primary screen, L929 cells | L929 zVAD necroptosis rescue, ATP luminescence, 24 h; with zVAD 60 µM | viability rescue, % at 10 µM | 220,000 compounds, 0.38% hits | AID 1377, 2008;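 active means activation, scaled between plate controls, above about 75%, limit read from the data; inactive means activation under that limit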;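 further: 0% = zVAD with DMSO and 100% = DMSO alone without zVAD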
Hck Nef HTS – inhibitors of Nef-activated human Hck kinase, primary screen, biochemical, Z-Lyte FRET, 384-well, Hck-YEEI; Tyrosine-protein kinase HCK (Homo sapiens), P08631; Recombinant Hck-YEEI plus Nef, Z-Lyte FRET kinase assay; inhibition, % at 20 µM; 220,000 compounds, 0.68% hits; AID 463187, 2010;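 active means Hck-Nef kinase inhibition above about 50%, limit read from the data; inactive means inhibition below that limit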;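 further: 0% = DMSO with Hck plus Nef and 100% = Hck alone without Nef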
TNF necrop inh – inhibitors of TNF-alpha triggered necroptosis, primary screen, cell-based, Jurkat FADD-/-, single concentration; Jurkat FADD-/- TNF necroptosis rescue, ATP luminescence, 24 h; 0 = TNF only, 100 = no-TNF cells; activation (protection from cell death), % at 10 µM; 220,000 compounds, 0.068% hits; AID 463075, 2010;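 active means activation, meaning protection from cell death, of at least 50% relative to plate controls; inactive means activation below 50%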;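 further: necroptosis triggered by 40 ng/mL TNF-alpha added together with compound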
Dynein transport – inhibitors of GR-EGFP nuclear translocation, primary screen, dynein cargo transport inhibitor project, imaging, high-content, 3617.4 mouse cells. test concentration mostly 20 µM; stimulated with dexamethasone, 1 µM; active compounds read low. z-score, hits read low. AID 1381, 2008. 220,000 compounds, 0.47% hits;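 active means plate z-score of nuclear minus cytoplasmic receptor signal below a set negative limit, without overly bright fluorescence or cell loss, cut at about -3.5 in these data, passing the limit was not always enough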;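 further: z-score of nuclear minus cytoplasmic ring GR-EGFP intensity difference per well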
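Also added – dexamethasone, 1.0 µM final · Buffer or medium – tet-free, stripped-serum medium · Schedule – induction 48 h, compound 1 h, agonist 30 min · Detection – formaldehyde fixation, Hoechst nuclear stain, 10x automated fluorescence imaging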
Mdm2 ligase inh – MDM2-luciferase reporter signal enhancers, primary screen, MDM2 E3 ligase inhibitor project, cell-based, luminescence, 1536-well. signal enhancement, % at 5 µM. E3 ubiquitin-protein ligase Mdm2 (Homo sapiens), Q00987. cell-based MDM2 ubiquitination luciferase reporter, 2 h; 0 = plate control, 100 = twice control, blank-subtracted. 210,000 compounds, 0.11% hits;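 active means signal enhancement of 30% or more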;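 further: luminescence tracks abundance of the self-degrading MDM2-luciferase fusion protein; higher signal means inhibition of MDM2 E3 ligase activity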
Target sequence (Q00987 whole entry, looked up, the tested form may be a part): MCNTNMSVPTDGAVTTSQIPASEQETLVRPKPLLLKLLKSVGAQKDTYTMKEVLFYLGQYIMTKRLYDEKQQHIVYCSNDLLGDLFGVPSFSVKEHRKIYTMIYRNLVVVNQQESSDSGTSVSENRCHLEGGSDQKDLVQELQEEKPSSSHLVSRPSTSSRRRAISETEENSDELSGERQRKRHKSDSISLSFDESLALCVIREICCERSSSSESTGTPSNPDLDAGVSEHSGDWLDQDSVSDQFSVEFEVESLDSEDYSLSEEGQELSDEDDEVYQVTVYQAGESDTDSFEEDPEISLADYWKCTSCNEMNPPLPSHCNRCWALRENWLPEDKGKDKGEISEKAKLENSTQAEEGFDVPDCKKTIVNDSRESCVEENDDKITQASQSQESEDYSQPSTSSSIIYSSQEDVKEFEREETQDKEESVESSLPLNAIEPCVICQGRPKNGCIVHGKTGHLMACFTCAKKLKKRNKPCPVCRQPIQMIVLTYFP
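Assay system: stable mammalian line carrying autodegrading MDM2–luciferase fusion reporter; amount: 2000 cells seeded into each well; buffer or medium: DMEM; benchmarks: plate control and blank wells; signal: luciferase luminescence; timing: 2 h compound exposure at 37 °C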
Hck Nef conf – retest of Hck:Nef kinase inhibitor hits, confirmation, biochemical, Z-Lyte FRET, 384-well, p-Tyr peptide counterscreen; shares compounds with Hck Nef HTS; Recombinant Hck-YEEI:Nef, Z-Lyte FRET kinase assay; calls only at 10 µM; 1,300 compounds, 28% hits; AID 463188, 2010;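 active means average inhibition of at least 50%, with Z-scores no higher than 3 in both the phospho-tyrosine peptide and fluorescence counterscreens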
* marks the source's active call; other numbers are inactive results; i = inactive; nt = not tested or not shown; + = active, no number. An excerpt weighted towards active compounds, which were near 2.4% of everything screened.

SMILES | Autophagy mod | L929 necroptosis | Hck Nef HTS | TNF necrop inh | Dynein transport | Mdm2 ligase inh | Hck Nef conf
CCOC(=O)c1nc(Nc2ccc(Nc3ccccc3)cc2)c2ccccc2n1 | i | 16 | 94* | -4 | -1 | -31 | i
CSc1nc(SCCO)c2sc3nc(-c4ccco4)c4c(c3c2n1)CC(C)(C)OC4 | i | 9 | 78* | -1 | -1.1 | -40 | i
COc1ccc(NC(=S)NCc2ccc(S(N)(=O)=O)cc2)c(OC)c1 | i | 0 | -1 | -1 | 1 | nt | nt
O=C(CCN1CCc2ccccc2C(c2ccccc2)C1)c1ccc2c(c1)OCCO2 (configuration not stated) | i | 0 | -2 | 2 | -1 | -14 | nt
CC(=O)Nc1sc(N/N=C/c2ccc(C)cc2)nc1-c1ccc(C)cc1 | nt | 12 | 60* | 1 | -1 | -10 | i
COC(=O)c1ccccc1N1CCS(=O)(=O)CC1 | i | 0 | -17 | -1 | -0.091 | -18 | nt
Cc1cc(-c2nc3cccnc3s2)ccc1NS(=O)(=O)c1cccs1 | i | -1 | 95* | 0 | 1.2 | -23 | i
COc1ccc(Cl)cc1NC(=O)C1CCCN(S(=O)(=O)c2cccc3nonc23)C1 (configuration not stated) | i | 1 | -2 | 1 | -0.094 | -4 | nt
O=S(=O)(c1ccccc1Br)N1CCC(O)(c2cccnc2)CC1 | i | 1 | 15 | 1 | 1.8 | -9 | nt
COc1ccc(C(=O)N/C(=C\c2ccco2)C(=O)OCc2ccco2)cc1 | nt | 0 | 20 | 8 | 0.15 | -10 | nt
Cc1cc(C)c2cc(CN(CCO)Cc3nnnn3Cc3ccccc3)c(=O)[nH]c2c1 | i | 3 | 85* | -1 | -0.44 | -7 | i
CCS(=O)(=O)Nc1ccc(-c2nc3cccnc3s2)cc1 | i | 3 | + | 4 | -0.67 | -57 | nt
O=C(CCc1ccccc1)c1c(O)cc(O)cc1O | nt | 0 | 69* | -2 | -0.6 | -23 | i
Clc1cccc(Cl)c1CNc1ccc(N2CCCC2)cc1 | i | 0 | 71* | -9 | 0.2 | -6 | i
Cc1ccc(NC(=O)CSc2nsc(SCC(=O)Nc3ccc(C)cc3C)c2C#N)c(C)c1 | i | 0 | 1 | 0 | -0.64 | -7 | nt
Cc1cccc(C)c1NC(=O)Cn1nnc(-c2ccc(N3CCOCC3)cc2)n1 | i | 0 | 1 | -3 | -0.81 | -21 | nt
C=CCN1C(=O)N/C(=C/c2ccc(N3CCOCC3)o2)C1=O | i | 1 | 2 | 0 | -1.5 | 4 | nt
CC1(C)CC(=O)C(C(=S)Nc2ccccc2)=C(NC2CC(C)(C)NC(C)(C)C2)C1 | i | 2 | 12 | 4 | -0.11 | 2 | nt
COc1cc2c(cc1OC)CN(C(=O)/C=C/c1cccs1)CC2 | nt | -1 | 16 | -14 | 1.5 | -64 | nt
CC(C)CCOc1ccc(C(=O)N2CCCC2C(=O)O)cc1 (configuration not stated) | i | 9 | 17 | 1 | 0.36 | -3 | nt
COc1ccc(N2CCN(CCNC(=O)c3ccc4c(c3)[nH]c(=S)n3c5ccccc5nc43)CC2)cc1 | i | 3 | 51* | 1 | -0.41 | -10 | i
COc1ccc(C2=NN(C(=O)CSc3nc4ncc(Cl)cc4[nH]3)C(c3ccco3)C2)cc1 (configuration not stated) | i | 1 | 22 | -1 | -1.1 | -2 | nt
COc1ccc2nc(C)cc(SCC(=O)N/N=C/c3cccc4ccccc34)c2c1 | i | 2 | 91* | -11 | -0.1 | -6 | i
O=C(Nc1cc(S(=O)(=O)N2CCOCC2)ccc1N1CCCC1)c1ccc2c(c1)S(=O)(=O)c1ccccc1C2=O | i | 1 | 65* | -1 | 2.1 | nt | i
COc1ccc(N=c2oc3ccccc3cc2C(=O)Nc2ccccn2)cc1OC | + | 1 | 26 | 2 | -0.52 | -12 | nt
SMILES | Autophagy mod | L929 necroptosis | Hck Nef HTS | TNF necrop inh | Dynein transport | Mdm2 ligase inh | Hck Nef conf
Cc1nc2c(ccc3nc(NC(=O)c4ccc5c(c4)OCCO5)sc32)s1 | i | 2 | 11 | -6 | 3.7 | -34 | nt
COC(=O)Cc1c(C)c2ccc(OC(C)C)cc2oc1=O | nt | 0 | 22 | 1 | -0.28 | -11 | nt
O=C1CCCC/C1=C\Nc1ccc(C(=O)O)c(O)c1 | nt | 1 | 12 | -1 | -0.16 | -23 | nt
Cc1ccc2c(c1)C(C)CC(C)(C)N2C(=O)CN1CCN(C)CC1 (configuration not stated) | nt | -1 | 18 | 1 | -0.76 | nt | nt
COCc1cc(C)nc(OCC(=O)N/N=C/c2ccc(-c3cc([N+](=O)[O-])ccc3Cl)o2)c1C#N | i | 5 | 93* | 1 | -0.26 | 1 | i
CCN1C(=O)/C(=C2/Sc3ccc(OC)cc3N2C)SC1=Nc1ccc(OC)cc1 | i | 0 | 7 | 0 | 0.38 | -11 | nt
N#Cc1cc2c(=O)n3ccccc3nc2n(CCCN2CCOCC2)c1=O | i | 2 | 149* | 1 | -1.3 | -11 | nt
O=C1C2C3C=CC(C2C(=O)N1C1CCCCC1)C1C2C(=O)N(C4CCCCC4)C(=O)C2C31 (configuration not stated) | i | -1 | 4 | 1 | 0.6 | -9 | nt
Cc1ncn(C23CC4CC(CC(C4)C2)C3)n1 | i | nt | 1 | 1 | 2.4 | 8 | nt
Cc1cc(NC(=O)c2ccccc2F)on1 | i | 0 | 5 | 1 | -0.52 | -1 | nt
COc1cc(/C=N/Nc2nc(=O)[nH]nc2C)ccc1O | nt | 2 | -43 | 0 | 0.36 | -6 | nt
COCCn1c(N)c(N(Cc2ccccc2)C(=O)Cc2c(Cl)cccc2Cl)c(=O)[nH]c1=O | i | 1 | -17 | 0 | 0.81 | 9 | nt
O=S(=O)(Cc1noc(-c2ccccc2Cl)n1)c1ccccn1 | nt | 0 | 13 | 1 | -0.82 | -28 | nt
Cn1cc(CN2CCCC(C(=O)c3cccs3)C2)c(-c2cccc(Cl)c2)n1 (configuration not stated) | i | 5 | 20 | 2 | -0.63 | 4 | nt
COc1cc(C=C2C(=O)c3ccccc3C2=O)ccc1O | nt | 0 | 74* | -9 | -0.0094 | -4 | i

Compound activity as filed in PubChem.
